Measurements taken from ChEMBL document CHEMBL1132146, “Chemical stability and fate of the cytostatic drug ifosfamide and its N-dechloroethylated metabolites in acidic aqueous solutions” (J Med Chem, 1999).

Tests used:
[1] = acute toxicity against rat after iv administration; assay type: organism-based; conditions: in vivo
Procedure, shortened: (§1)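 Single iv or ip injection; two female SD rats or male CD2F1 mice per dose group. Lethality and clinical signs of toxicity observed for 28 days to give an approximate LD50. Animals kept specific-pathogen-free with pellet diet and acidified water (pH 3) ad libitum.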

[2] = acute toxicity against mouse after ip administration; assay type: organism-based; conditions: in vivo; procedure, shortened: as §1
P388 [3] = assay: In vivo antitumor activity against murine P388 leukemia; Effective; assay type: functional, organism-based; conditions: Mus musculus
[4] = pKa. (dissociation constant) of the compound; assay type: physicochemical
Procedure, shortened: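 ³¹P NMR titration at 25 °C in aqueous 0.1 M NaCl to keep ionic strength constant. pH adjusted with NaOH or HCl and measured before and after each spectrum. pKa calculated from the pH dependence of the chemical shift.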

L1210 = assay: In vitro antitumor activity against murine leukemic L1210 cells; No activity; assay type: functional, cell-based; conditions: Mus musculus
P388 [5] = assay: In vivo antitumor activity against murine P388 leukemia; No activity; assay type: functional, organism-based; conditions: Mus musculus

NP1(=O)OCCCN1CCCl (centres undefined)
LD50 [1]: > 1000 mg/kg

O=P1(NCCCl)OCCCN1CCCl (centres undefined) [IFOSFAMIDE]
LD50 [1]: 300 mg/kg | LD50 [2]: 700 mg/kg | Activity (P388 [3]): Effective

O=P1(O)NCCCO1
pKa [4]: 4.1

NP1(=O)NCCCO1 (centres undefined)
Activity (L1210): No activity

NP(=O)(O)OCCCNCCCl
pKa [4]: 2.3

O=P(O)(O)OCCCN1CC1
Activity (L1210): No activity | LD50 [2]: 180 mg/kg | Activity (P388 [5]): No activity

O=P(O)(OCCCNCCCl)OP(=O)(O)OCCCNCCCl
Activity (L1210): No activity | LD50 [2]: > 1000 mg/kg | Activity (P388 [5]): No activity

O=P1(NCCCl)NCCCO1 (centres undefined)
LD50 [1]: 800 mg/kg | Activity (L1210): No activity | Activity (P388 [5]): No activity

O=P(O)(O)OCCCNCCCl
LD50 [1]: 800 mg/kg | Activity (L1210): No activity | Activity (P388 [5]): No activity
